Measured values: ChEMBL document CHEMBL2176865, “Discovery of diarylhydantoins as new selective androgen receptor modulators” (J Med Chem, 2012)

Columns and labels:
[1] = system: Rattus norvegicus; test: Anabolic activity in ORX rat model assessed as levator ani muscle weight at 30 mg/kg, po administered 4 days relative to sham-treated control; format: functional
How it was run: (§1)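 Young (immature) rats castrated, left untreated one week, then dosed daily for four days (test agents orally; testosterone propionate subcutaneously). Untreated ORX and sham-operated rats as controls. Levator ani (anabolic) and ventral prostate (androgenic) weights normalised to body weight; activity % = (W/BW treated − W/BW ORX)/(W/BW sham − W/BW ORX) × 100; A50 = dose giving 50% activity.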

[2] = system: Rattus norvegicus; test: Androgenic activity in ORX rat model assessed as ventral prostate weight at 30 mg/kg, po administered 4 days relative to sham-treated control; format: functional, Prostate gland; how it was run: as §1
[3] = system: Rattus norvegicus; test: Androgenic activity in sc dosed ORX rat model assessed as maximum effect on ventral prostate weight administered 4 days relative to sham-treated control; format: functional, Prostate gland; how it was run: as §1
[4] = system: Rattus norvegicus; test: Anabolic activity in sc dosed ORX rat model assessed as maximum effect on levator ani muscle weight administered 4 days relative to sham-treated control; format: functional; how it was run: as §1
[5] = system: Rattus norvegicus; test: Anabolic activity in ORX rat model assessed as levator ani muscle weight at 1 mg/kg, sc administered 4 days relative to sham-treated control; format: functional; details: route subcutaneous; how it was run: as §1
[6] = system: Rattus norvegicus; test: Anabolic activity in sc dosed ORX rat model assessed as dose required to induce 50% effect on levator ani muscle weight administered 4 days; format: functional; how it was run: as §1
[7] = system: Rattus norvegicus; test: Androgenic activity in sc dosed ORX rat model assessed as dose required to induce 50% effect on ventral prostate weight administered 4 days; format: functional, Prostate gland; how it was run: as §1
[8] = system: Rattus norvegicus; test: Androgenic activity in ORX rat model assessed as ventral prostate weight at 1 mg/kg, sc administered 4 days relative to sham-treated control; format: functional, Prostate gland; details: route subcutaneous; how it was run: as §1

`CN1C(=S)N(c2ccc(C#N)c(C(F)(F)F)c2)C(=O)C1(C)c1ccc(O)cc1` (racemic) showed an Activity [1] of 12% and an Activity [2] of 4%.

With `Cc1c(N2C(=O)N(C)C(C)(c3ccc(O)cc3)C2=O)ccc(C#N)c1Cl` (racemic) the Activity [1] was 82% and the Activity [2] was 12%.

Work on `CN1C(=O)N(c2ccc(C#N)c(C(F)(F)F)c2)C(=O)C1(C)c1ccc(O)cc1` (racemic) yielded an Activity [1] of 84% and an Activity [2] of 14%.

With `CN1C(=O)N(c2ccc(C#N)c(C(F)(F)F)c2)C(=O)[C@]1(C)c1ccc(O)cc1` the Activity [1] was -5% and the Activity [2] was 5%.

Compound `CCC(=O)O[C@H]1CC[C@H]2[C@@H]3CCC4=CC(=O)CC[C@]4(C)[C@H]3CC[C@]12C` [TESTOSTERONE PROPIONATE] has an Activity [3] of 130%, an Activity [4] of 130% and an Activity [5] of 99%. The Activity [6] was 0.3 mg/kg, the Activity [7] was 0.2 mg/kg and the Activity [8] was 73%.

`CN1C(=S)N(c2ccc(Cl)c(Cl)c2)C(=O)C1(C)c1ccc(O)cc1` (racemic) was tested, and the Activity [1] was 13% and the Activity [2] was 0%.
